Published values collected from several papers.
Protocols differ between the studies behind these lines.
Target: Dual specificity mitogen-activated protein kinase kinase 4 (MAP2K4, Homo sapiens, UniProt P45985)
Sequence (P45985 1-399, as in one of the studies): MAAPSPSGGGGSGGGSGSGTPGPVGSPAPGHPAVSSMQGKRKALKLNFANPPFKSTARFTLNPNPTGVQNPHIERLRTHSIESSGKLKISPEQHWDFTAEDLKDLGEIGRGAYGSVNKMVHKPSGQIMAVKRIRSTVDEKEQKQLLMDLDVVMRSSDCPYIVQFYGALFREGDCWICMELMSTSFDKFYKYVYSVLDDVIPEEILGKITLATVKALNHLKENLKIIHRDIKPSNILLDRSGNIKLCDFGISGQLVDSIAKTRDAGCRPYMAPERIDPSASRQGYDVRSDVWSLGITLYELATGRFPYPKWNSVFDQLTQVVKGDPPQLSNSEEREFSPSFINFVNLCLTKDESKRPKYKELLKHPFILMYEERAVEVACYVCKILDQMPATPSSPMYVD

With `c1cnn2ncc(-c3ccnc(N4CCC45COC5)n3)c2c1` the remaining binding was 62% (binding; 1 µM).
`O=C1CCc2cc(Nc3cc(OC4CCOCC4)c([N+](=O)[O-])cc3Cl)ccc2N1` has a remaining binding of 100% (cell-free assay, competition with immobilised ligand; 1 µM).
With `CN(C)c1ncc(F)c(-c2cnn3ncccc23)n1` the remaining binding was 100% (binding; 1 µM).
With `Cc1nc(C2CCN(C(=O)c3ccc(OC(F)(F)F)cc3N)CC2)c2ncc(N3CCN(C)CC3)cc2n1` the remaining binding was 100% (cell-free assay, competition with immobilised ligand; 1 µM).
With `CCN1CCN(Cc2ccc(C(=O)Nc3ccc(C)c(Oc4ccc5c(c4)CC(=O)N5)c3)cc2C(F)(F)F)CC1` the remaining binding was 100% (binding, competition with immobilised ligand; 1 µM).
The remaining binding of `C=CC(=O)N1CCC(C(=O)NCC(=O)N2CCN(c3nc(-c4cnc(N)nc4C(F)F)nc(N4CCOCC4)n3)CC2)CC1` is reported as 100% (binding, competition with immobilised ligand; 1 µM).
With `N[C@@H]1CCN(c2nccc(-c3cnn4ncccc34)n2)C1` the remaining binding was 99% (binding; 1 µM).
`O=C(NCCCN1CCOCC1)c1ccc(Nc2nccc(-c3cc4ccccc4s3)n2)cc1` gave a remaining binding of 69% (binding, competition with immobilised ligand; 1 µM).
With `O=C(NCC1CCOCC1)c1n[nH]cc1NC(=O)c1c(F)cccc1F` the remaining binding was 68% (binding, competition with immobilised ligand; 1 µM).
With `CN(c1nccc(-c2cnn3ncccc23)n1)C1CC1` the remaining binding was 100% (binding; 1 µM).
The remaining binding of `CCC(=O)N[C@@H]1CC[C@H](C(=O)N(C)c2ccc(-c3nc4ccccc4o3)cc2)C1` is reported as 100% (cell-free assay, competition with immobilised ligand; 1 µM).
The remaining binding of `Nc1ncc2c(n1)-c1c([nH]c3ccc(C#CC4CC4)cc13)CCCC2` is reported as 24% (binding, competition with immobilised ligand; 1 µM).
`COc1cnc(Nc2cccc(S(N)(=O)=O)c2)nc1N1CCN(c2ccccc2)CC1` has a remaining binding of 99% (binding, competition with immobilised ligand; 1 µM).
The remaining binding of `CN(C)c1nccc(-c2cnc3ncccn23)n1` is reported as 84% (binding; 1 µM).
With `Nc1c(C(=O)NCc2ccc(C(=O)NCCCC3CCCCC3)cc2)cnn1-c1ccccc1` the remaining binding was 100% (cell-free assay, competition with immobilised ligand; 0.1 µM).
The remaining binding of `C[C@@H]1CCN(c2nccc(-c3cnn4ncccc34)n2)C1` is reported as 69% (binding; 1 µM).
For `CC1=C(C#N)C(c2ccc3c(c2)c(NC(=O)c2ccccc2C)nn3C)C(C#N)=C(C)N1`, the remaining binding was 79% (cell-free assay, competition with immobilised ligand; 1 µM).
With `COc1cnc(Nc2cccc(S(N)(=O)=O)c2)nc1N1CCN(c2ccccc2)C(=O)C1` the remaining binding was 71% (binding, competition with immobilised ligand; 1 µM).
With `CS(=O)(=O)NCC[C@H](NC(=O)c1cncc2c1cnn2-c1ccc(F)cc1)c1ccnc(S(C)(=O)=O)c1` the remaining binding was 100% (cell-free assay, competition with immobilised ligand; 1 µM).
With `O=C(NCCCN1CCOCC1)c1ccc(Nc2ncc(Cl)c(-c3ccc(Cl)s3)n2)cc1` the remaining binding was 56% (binding, competition with immobilised ligand; 1 µM).
